Measurements published in article PMC7501995 (Cell metabolism, 2020).
“Also recorded” adds a separate entry of the source.

Experiments:
[1] = tested on: C57BL/6J mice; assay: Hyperinsulinemic-euglycemic clamp in lean C57BL/6J mice; format: in vivo, mouse
Summary of the method: (§1)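 Lean C57BL/6J or db/db mice given a jugular vein catheter 5–6 days beforehand; treated with test compound and fasted overnight. 2 h hyperinsulinemic-euglycemic clamp run in awake mice with human insulin (150 mU/kg prime, then 2.5 mU/kg/min). Tissue uptake in gastrocnemius and epididymal WAT from 2-[14C]DG-6-phosphate, separated by ion-exchange, and the plasma 2-[14C]DG profile. n = 5–6 mice/group.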

[2] = Cellular cytotoxicity assay; format: cell-based; settings: in vitro
[3] = tested on: TXNIP-deficient mice; assay: SRI-37330 treatment of TXNIP-deficient mice; format: in vivo, mouse
[4] = tested on: C57BL/6J mice rendered diabetic by multiple low-dose STZ; assay: Multiple low-dose STZ-induced diabetes in C57BL/6J mice; format: in vivo, mouse
[5] = tested on: human islet gene expression; assay: RNA sequencing of human islets; format: cell-based; settings: 25 mM glucose, 1 μM
Summary of the method: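 Human islets (IIDP; same-donor controls) held overnight at 5 mM glucose, then 24 h at 25 mM glucose with or without 1 µM test compound. RNA extracted with miRNeasy. Libraries prepared as TruSeq stranded mRNA and sequenced single-end at about 43 million reads/sample.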

[6] = tested on: TXNIP mRNA expression in INS-1 cells; assay: TXNIP mRNA expression by qRT-PCR in INS-1 cells; format: cell-based; settings: rat INS-1 cells, 25 mM glucose, 1 μM, 24 h, qPCR
Summary of the method: (§2)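 INS-1 cells, C57BL/6J mouse islets (collagenase XI-isolated) or human islets (at least three donors, same-donor controls) kept overnight in 5 mM glucose RPMI 1640. Then incubated 24 h in 25 mM glucose RPMI 1640 with or without 1 µM test compound. TXNIP and related mRNAs measured by qRT-PCR; n = 6 (INS-1) or 3 (mouse islets) independent experiments.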

[7] = tested on: primary mouse hepatocytes; assay: Hepatocyte cAMP production; format: cell-based
Summary of the method: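 Primary hepatocytes came from anesthetized lean chow-fed male C57BL/6J mice, liver-specific glucagon receptor knockout mice, or Txnip-deficient mice. They were plated on collagen at 3 × 10^5 cells/well in serum-free DMEM and left 4 h to attach. Medium was then changed and cells were exposed to graded test-compound concentrations with glucagon for 24h. Cells were washed twice in PBS and harvested in 0.1M HCl. Intracellular cAMP was measured by direct immunoassay; n = 3 independent experiments.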

[8] = tested on: db/db mice; assay: Oral treatment of obese, diabetic db/db mice; format: in vivo, mouse
[9] = tested on: TXNIP protein levels in INS-1 cells; assay: TXNIP protein immunoblotting in INS-1 cells; format: cell-based, rat; settings: 24h
Summary of the method: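 Rat INS-1 beta-like cells were grown at 37°C in humidified 5% CO2. Whole-cell protein extracts were prepared and protein was quantified by BCA assay. Equal protein amounts were loaded per lane for TXNIP immunoblotting.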

[10] = tested on: TXNIP expression in human islets; format: cell-based
Summary of the method: as §2

[11] = tested on: primary mouse hepatocytes; assay: Hepatocyte glucose output; format: cell-based
Summary of the method: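 Hepatocytes were isolated from male C57BL/6J, liver-specific GcgR-knockout or Txnip-deficient mice and plated on collagen at 3 × 10^5 cells/well in serum-free DMEM. After 4 h attachment, they were treated 24h with graded test-compound concentrations. For the last 6h, cells were washed twice in PBS and placed in serum-, glucose- and phenol red-free DMEM, with or without lactate (10 mM) and/or glucagon (100 nM). Medium glucose was read colorimetrically and normalized to total protein; n = 3–4 mice.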

[12] = tested on: L-type calcium channels; assay: Calcium channel blockade; settings: in contrast to verapamil
[13] = tested on: TXNIP expression in primary mouse islets; assay: TXNIP expression by qPCR in primary mouse islets at high glucose; format: cell-based; settings: 25 mM glucose, 1 μM, 24 h
Summary of the method: as §2

[14] = Plasma concentration and oral bioavailability in mice; format: in vivo, mouse
[15] = tested on: human TXNIP promoter; format: cell-based; settings: INS-1 cells, 25 mM glucose, 5 μM, 24 h
Summary of the method: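 INS-1 cells transfected with SV40-E-box or SV40-Control firefly plasmid (0.4 µg/mL) plus pRL-TK renilla control (10 ng/mL). After 18 h, switched to 5 mM glucose for 6 h, then to 25 mM glucose. Treated with or without 5 µM test compound for 24 h. Read by dual-luciferase assay; n = 6 independent experiments.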

[16] = tested on: db/db mice; assay: Hyperinsulinemic-euglycemic clamp in db/db mice; format: in vivo, mouse
Summary of the method: as §1

[17] = Off-target liability panel; settings: currently available panel
[18] = GcgR−/−L hepatocytes, glucagon present

Compound: CS(=O)(=O)NCC1CCCN(c2ncnc3ccc(C(F)(F)F)cc23)C1 (centres unmarked) [SRI-37330, N-((1-(6-(trifluoromethyl)quinazolin-4-yl)piperidin-3-yl)methyl)methanesulfonamide]
- glucose infusion rates ([1]; lean C57BL/6J mice): comparable between groups
- hepatic insulin action ([1]; lean C57BL/6J mice): comparable between groups
- insulin-stimulated glucose uptake in white adipose tissue ([1]; lean C57BL/6J mice, epididymal): comparable between groups
- insulin-stimulated glucose uptake in skeletal muscle ([1]; lean C57BL/6J mice, gastrocnemius): comparable between groups
- basal hepatic glucose production ([1]; lean awake C57BL/6J mice): significantly downregulated
- insulin sensitivity ([1]; lean awake C57BL/6J mice): no alteration in insulin sensitivity
- cytotoxicity [2]: no cytotoxicity
- glucose homeostasis and serum glucagon [3]: no longer able to further improve glucose homeostasis or lower serum glucagon levels
- serum glucagon levels [3]: even elevated
- urine glucose, fold lower than in untreated or empagliflozin-treated animals ([4]; STZ mice): more than 10 fold
- blood glucose control compared to metformin or empagliflozin ([4]; STZ mice, drinking water): slightly better blood glucose control than metformin or empagliflozin
- body weight at the end of the experiment ([4]; STZ mice, vs untreated): higher body weight
- fasting blood glucose ([4]; STZ mice, vs untreated): lower fasting blood glucose
- fasting serum insulin ([4]; STZ mice, vs untreated): higher; also recorded: almost two-fold elevation
- serum triglycerides ([4]; STZ mice, only treatment with this effect): significantly lower serum triglycerides
- fasting serum glucagon, fold lower than untreated ([4]; STZ-diabetic mice): 3.6 fold
- effectiveness by oral gavage twice a day ([4]; STZ-induced diabetes, gavage 12 h apart): confirmed its effectiveness in obesity- as well as STZ-induced diabetes
- dose-dependence of glucose lowering ([4]; oral gavage twice a day): dose-dependence of the glucose-lowering effects
- BCL2L1 expression ([5]; confirmed by qRT-PCR): upregulated
- CTGF expression ([5]; confirmed by qRT-PCR): upregulated
- IGF-1R expression ([5]; confirmed by qRT-PCR): upregulated
- MAFA expression ([5]; confirmed by qRT-PCR): upregulated
- MLXIPL expression ([5]; confirmed by qRT-PCR): downregulated
- NLRP1 expression ([5]; confirmed by qRT-PCR): lower expression
- general transcription ([5]; three donors, 24 h, RNA sequencing): does not inhibit general transcription
- TXNIP expression in the context of high glucose [6]: significantly inhibit TXNIP expression
- cAMP production [7, 18]: no longer able to inhibit hepatocyte glucose output or cAMP production
- glucagon-induced cAMP production ([7]; primary hepatocytes of TXNIP-deficient mice): maintained its ability to block glucose output and glucagon-induced cAMP production
- glucagon-induced production of cAMP ([7]; wild-type primary hepatocytes, 24h, glucagon): significantly downregulated in a dose-dependent manner
- hepatic steatosis (liver histology) ([8]; db/db mice): dramatically improved the severe steatosis
- alpha cell mass ([8]; db/db mice, islet morphometry): small, but significant decline in alpha cell mass
- alpha cell number ([8]; db/db mice, islet morphometry): clear trend towards lower alpha cell number
- beta cell mass and number ([8]; db/db mice, islet morphometry): remained unchanged
- fasting blood glucose ([8]; db/db mice, oral): significantly downregulated
- fasting serum glucagon ([8]; db/db mice, oral): significant downregulate
- fasting serum insulin ([8]; db/db mice, oral): remained unchanged
- body weight ([8]; db/db mice, oral, 4 weeks): did not affect body weights
- non-fasting blood glucose ([8]; db/db mice, oral, 4 weeks): decreased significantly within 3 days of starting SRI-37330 treatment and returned to euglycemic levels
- effectiveness by oral gavage twice a day ([8]; obesity-induced diabetes, gavage 12 h apart): confirmed its effectiveness in obesity- as well as STZ-induced diabetes
- TXNIP protein levels [9]: inhibited TXNIP protein levels in a dose-dependent manner
- expression of other arrestin genes ARRB1 and ARRDC3 and of thioredoxin ([10]; human islets, qRT-PCR, negative controls): not affected
- TXNIP expression in the context of high glucose ([10]; isolated human islets, 25 mM glucose, 1 μM, 24 h): significantly inhibit TXNIP expression
- hepatocyte glucose output [11, 18]: no longer able to inhibit hepatocyte glucose output or cAMP production
- glucose output ([11]; primary hepatocytes of TXNIP-deficient mice, glucagon present): maintained its ability to block glucose output and glucagon-induced cAMP production
- basal or stimulated glucose output in the absence of glucagon ([11]; wild-type primary hepatocytes, 24h, no substrate or lactate): did not affect basal or stimulated glucose output
- calcium channel blocker activity [12]: not a calcium channel blocker
- TXNIP expression in the context of high glucose [13]: significantly inhibit TXNIP expression
- average plasma concentration ([14]; mice, 100 mg/kg/day in the drinking water): 5 µmol/L
- oral bioavailability ([14]; mouse, in vivo, po): orally bioavailable
- effect on heterologous SV40 promoter coupled with the TXNIP E-box motif [15]: confer SRI-37330 responsiveness
- basal hepatic glucose production [16]: significantly lower basal hepatic glucose production
- glucose infusion rate [16]: not significantly different
- hepatic insulin action [16]: not significantly different
- insulin-stimulated glucose uptake in skeletal muscle [16]: remained unchanged
- insulin-stimulated glucose uptake in white adipose tissue [16]: remained unchanged
- off-target liabilities [17]: lack of off-target liabilities
